We go through 8 compounds from ChEMBL document CHEMBL2062507, “Myxobacteria versus sponge-derived alkaloids: the bengamide family identified as potent immune modulating agents by scrutiny of LC-MS/ELSD libraries” (Bioorg Med Chem, 2012).

Experiment [1] deals with HCT-116. Put plainly: Cytotoxicity against human HCT116 cells after 48 hrs by SRB assay. The experiment is classed as functional, cell-based. To be noted: HCT-116, 48 h.
Experiment [2] in a line: Inhibition of LPS-stimulated NFkappaB activation transfected in mouse RAW264.7 cells after 18 hrs by luciferase reporter gene assay. As to conditions: RAW264.7, 18 h. On the technique in general: Reporter assays use an easily measured gene product as a stand-in for the process of interest.
In experiment [3] the test system is RAW264.7. Put plainly: Cytotoxicity against mouse RAW264.7 cells after 18 hrs by MTT assay. The experiment is classed as cell-based. To be noted: RAW264.7, 18 h.
The test system of experiment [4] is RAW264.7. Put plainly: Antiinflammatory activity in mouse RAW264.7 cells assessed as inhibition of LPS-stimulated TNFalpha expression up to 10 uM by quantitative RT-PCR analysis. Type of experiment: functional, cell-based. The procedure, abridged:
(§1)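 LPS (100 ng/mL)-stimulated RAW264.7 cells co-treated with compound at 0.01–10 μM. Total RNA (0.5 μg) DNase I-treated, reverse transcribed, cDNAs pooled per condition, SYBR Green real-time PCR array. mRNA normalised to GAPDH. Three independent experiments, one-way ANOVA, p<0.05 taken as significant.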

The subject of experiment [5] is RAW264.7. Put plainly: Antiinflammatory activity in mouse RAW264.7 cells assessed as inhibition of LPS-stimulated IL-6 expression up to 10 uM by quantitative RT-PCR analysis. Type of experiment: functional, cell-based. The method in brief: as §1
The test system of experiment [6] is RAW264.7. Put plainly: Antiinflammatory activity in mouse RAW264.7 cells assessed as inhibition of LPS-stimulated MCP1 expression up to 10 uM by quantitative RT-PCR analysis. Type of experiment: functional, cell-based. The method in brief: as §1
Experiment [7] relates to RAW264.7. Put plainly: Inhibition of LPS-stimulated NFkappaB activation transfected in mouse RAW264.7 cells at 0.01 to 10 uM after 4 hrs by measuring IKappaBalpha phosphorylation by Western blot analysis. The experiment is classed as cell-based. The method in brief:
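RAW264.7 cells grown near confluent in 6-well plates and given increasing compound concentrations with LPS for 4 h at 37 °C. Lysed in SDS loading buffer, run on 4–15% SDS-PAGE gels and blotted. Probed with anti-phospho-IκB and anti-IκB (1:1000), then HRP secondary. Detected by chemiluminescence on film, β-actin as loading control.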
For orientation: In western blotting, separated proteins are transferred to a membrane and probed.

In experiment [8] the test system is RAW264.7. Put plainly: Antiinflammatory activity in mouse RAW264.7 cells assessed as inhibition of LPS-stimulated iNOS expression up to 10 uM by quantitative RT-PCR analysis. Type of experiment: functional, cell-based. The method in brief: as §1
In experiment [9] the test system is RAW264.7. Put plainly: Antiinflammatory activity in mouse RAW264.7 cells assessed as inhibition of LPS-stimulated nitric oxide production up to 10 uM after 30 mins by Greiss method. The experiment is classed as functional, cell-based. The procedure, abridged: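 RAW264.7 cells grown 24 h in RPMI1640 in 96-well plates, then given fresh medium with compound and E. coli 055:B5 LPS. Supernatant mixed with Griess reagent (sulfanilamide, N-1-naphthylethylenediamine, H3PO4) for 30 min at room temperature in the dark. Absorbance read at 530 nm and converted to nitrite using a sodium nitrite standard curve.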

pIC50: −log10 of the molar value. The source made the active and inactive calls. The rule behind the calls is not given here.

On to `CO[C@@H](C(=O)N[C@H]1CC[C@@H](OC(=O)C2CCCCC2)CN(C)C1=O)[C@H](O)[C@@H](O)[C@H](O)/C=C/C(C)(C)C`, for which the values for the pIC50 in experiment [1], in experiment [2] and in [3] were 7.40, 6.30 and less than 4.30, respectively.
Turning to `CCC(C)/C=C/[C@@H](O)[C@H](O)[C@@H](O)[C@@H](OC)C(=O)N[C@H]1CCCCNC1=O` (mixture of isomers), the pIC50 in [1] was 5.96; in experiment [2], 5.70; in experiment [3], less than 4.30.
For `CCC(C)/C=C/[C@@H](O)[C@H](O)[C@@H](O)[C@@H](OC)C(=O)N[C@H]1CCCCN(C)C1=O` (mixture of isomers) the same measures were 5.82, 5.70 and less than 4.30.
For the compound `CCCCCCCCCCCCCC(=O)O[C@H]1CC[C@H](NC(=O)[C@H](OC)[C@H](O)[C@@H](O)[C@H](O)/C=C/C(C)C)C(=O)NC1` [BENGAMIDE A], the Activity entry in experiment [4], in experiment [5] and in experiment [6] was “Dose-dependent effect” each time. In addition, the pIC50 is 6.30 in experiment [4]; 7.74 in experiment [1]; 6.00 in experiment [5]; 7.12 in [2]; 6.30 in [6]; less than 4.30 in [3]. The inhibition entry in [7] is “Active”. The outcome in experiment [8] and in [9] was inactive.
Regarding `CCCCCCCCCCCCCC(=O)O[C@H]1CC[C@H](NC(=O)[C@H](OC)[C@H](O)[C@@H](O)[C@H](O)/C=C/C(C)C)C(=O)N(C)C1` [BENGAMIDE B], the Activity entry in experiment [4], in [5] and in [6] was “Dose-dependent effect” each time. For the same compound, the pIC50 was 6.30 in experiment [4]; 8.70 in experiment [1]; 6.30 in experiment [5]; 7.07 in experiment [2]; 6.30 in [6]; less than 4.30 in [3]. The inhibition result in [7] was “Active”. In addition, the result in experiment [8] and in experiment [9] was inactive.
Take `CO[C@@H](C(=O)N[C@H]1CCCCNC1=O)[C@H](O)[C@@H](O)[C@H](O)/C=C/C(C)C` [BENGAMIDE E]: the pIC50 in [1] was 7.22; in experiment [2], 5.12; in experiment [3] it was less than 4.30. Also, in experiment [7], the inhibition entry was “Active”.
On to `CCCCCCCCCCCCCC(=O)O[C@H](/C=C/C(C)C)[C@H](O)[C@@H](O)[C@@H](OC)C(=O)N[C@H]1CCCCNC1=O` [BENGAMIDE P], for which the pIC50 in [1] was 6.14.
As for `CC1=C(O)C(=O)C=C2C1=CC=C1[C@@]2(C)CC[C@@]2(C)[C@@H]3C[C@](C)(C(=O)O)CC[C@]3(C)CC[C@]12C` [CELASTROL], the pIC50 in experiment [2] was 6.70; in experiment [3], less than 4.30.

A word on the pIC50: it is the negative decadic logarithm of the IC50, by convention in mol/L.
